Assay results as given in ChEMBL document CHEMBL4689842, “EUbOPEN Chemogenomics Library wave 1” (2021).

Tests used:
Format in all cases: toxicity, cell-based
U2OS = assay: Incucyte cell viability with U2OS; conditions: human, 10 µM, compound concentration 10 uM; note: filed as whole numbers so only -1 and 0 and 1 occur
HEK-293T = assay: Incucyte cell viability with HEK293T; conditions: human, 10 µM, compound concentration 10 uM; note: filed as whole numbers so only -1 and 0 and 1 occur
Fibroblast = assay: Multiplex assay against human fibroblast
In short: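 Hoechst33342, BioTracker Green Microtubule Cytoskeleton Dye, MitoTracker Red and Annexin V Alexa Fluor 680 were added to live cells at seeding, and imaging on a CQ1 microscope at 37°C and 5% CO2 followed compound addition. Gating by CellPathfinder machine learning separated cells into Hoechst high-intensity objects or normal cells, then normal cells into healthy, pyknosed or fragmented nuclei, then pyknosed cells into mitotic or apoptotic. Per cents of healthy-nucleus cells are reported for the tubulin, mitochondrial-mass and membrane-permeability phenotypes.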

[1] = 0 h, replicate number 1, timepoint 0 hours
[2] = 6 h, replicate number 1, timepoint 6 hours
[3] = 12 h, replicate number 1, timepoint 12 hours
[4] = 18 h, replicate number 1, timepoint 18 hours
[5] = 24 h, replicate number 1, timepoint 24 hours
[6] = 12 h, 1 µM, compound concentration 1 uM, replicate 1
[7] = 12 h, 1 µM, compound concentration 1 uM, replicate 2
[8] = 12 h, 10 µM, compound concentration 10 uM, replicate 1
[9] = 12 h, 10 µM, compound concentration 10 uM, replicate 2
[10] = 24 h, 1 µM, compound concentration 1 uM, replicate 1
[11] = 24 h, 1 µM, compound concentration 1 uM, replicate 2
[12] = 24 h, 10 µM, compound concentration 10 uM, replicate 1
[13] = 24 h, 10 µM, compound concentration 10 uM, replicate 2

Structure (SMILES): CCOC(=O)CCNc1cc(N2CCc3ccccc3CC2)nc(-c2ccccn2)n1
- Growth Rate (U2OS; [1]): 0
- Growth Rate (U2OS; 0 h, replicate number 2, timepoint 0 hours): 1
- Growth Rate (U2OS; [2]): 0
- Growth Rate (U2OS; [3]): 0
- Growth Rate (U2OS; [4]): 0
- Growth Rate (U2OS; [5]): 0
- Growth Rate (HEK-293T; [1]): 1
- Growth Rate (HEK-293T; [2]): 0
- Growth Rate (HEK-293T; [3]): 0
- Growth Rate (HEK-293T; [4]): 0
- Growth Rate (HEK-293T; [5]): 0
- Population Apoptotic (%) (Fibroblast; [6]): 89%
- Population Fragmented Nuclei (%) (Fibroblast; [6]): 22%
- Population Healthy Nuclei (%) (Fibroblast; [6]): 60%
- Population Hoechst High Intensity Objects (%) (Fibroblast; [6]): 16%
- Population Membrane Permeable-Phenotype (%) (Fibroblast; [6]): 8%
- Population Mitochondria Different-Phenotype (%) (Fibroblast; [6]): 4%
- Population Mitotic Cells (%) (Fibroblast; [6]): 10%
- Population Normal (%) (Fibroblast; [6]): 83%
- Population Pyknosed Nuclei (%) (Fibroblast; [6]): 16%
- Population Tubulin-Different-Phenotype (%) (Fibroblast; [6]): 5%
- Total Cell Count (Fibroblast; [6]): 214
- Population Apoptotic (%) (Fibroblast; [7]): 100%
- Population Fragmented Nuclei (%) (Fibroblast; [7]): 47%
- Population Healthy Nuclei (%) (Fibroblast; [7]): 42%
- Population Hoechst High Intensity Objects (%) (Fibroblast; [7]): 33%
- Population Membrane Permeable-Phenotype (%) (Fibroblast; [7]): 0%
- Population Mitochondria Different-Phenotype (%) (Fibroblast; [7]): 11%
- Population Mitotic Cells (%) (Fibroblast; [7]): 0%
- Population Normal (%) (Fibroblast; [7]): 66%
- Population Pyknosed Nuclei (%) (Fibroblast; [7]): 9%
- Population Tubulin-Different-Phenotype (%) (Fibroblast; [7]): 11%
- Total Cell Count (Fibroblast; [7]): 63
- Population Apoptotic (%) (Fibroblast; [8]): 68%
- Population Fragmented Nuclei (%) (Fibroblast; [8]): 29%
- Population Healthy Nuclei (%) (Fibroblast; [8]): 50%
- Population Hoechst High Intensity Objects (%) (Fibroblast; [8]): 17%
- Population Membrane Permeable-Phenotype (%) (Fibroblast; [8]): 10%
- Population Mitotic Cells (%) (Fibroblast; [8]): 31%
- Population Normal (%) (Fibroblast; [8]): 82%
- Population Pyknosed Nuclei (%) (Fibroblast; [8]): 20%
- Population Tubulin-Different-Phenotype (%) (Fibroblast; [8]): 13%
- Total Cell Count (Fibroblast; [8]): 175
- Population Apoptotic (%) (Fibroblast; [9]): 66%
- Population Fragmented Nuclei (%) (Fibroblast; [9]): 57%
- Population Healthy Nuclei (%) (Fibroblast; [9]): 35%
- Population Hoechst High Intensity Objects (%) (Fibroblast; [9]): 40%
- Population Membrane Permeable-Phenotype (%) (Fibroblast; [9]): 33%
- Population Mitochondria Different-Phenotype (%) (Fibroblast; [9]): 6%
- Population Mitotic Cells (%) (Fibroblast; [9]): 33%
- Population Normal (%) (Fibroblast; [9]): 60%
- Population Pyknosed Nuclei (%) (Fibroblast; [9]): 7%
- Population Tubulin-Different-Phenotype (%) (Fibroblast; [9]): 73%
- Total Cell Count (Fibroblast; [9]): 70
- Population Apoptotic (%) (Fibroblast; [10]): 76%
- Population Fragmented Nuclei (%) (Fibroblast; [10]): 23%
- Population Healthy Nuclei (%) (Fibroblast; [10]): 63%
- Population Hoechst High Intensity Objects (%) (Fibroblast; [10]): 12%
- Population Membrane Permeable-Phenotype (%) (Fibroblast; [10]): 11%
- Population Mitochondria Different-Phenotype (%) (Fibroblast; [10]): 1%
- Population Mitotic Cells (%) (Fibroblast; [10]): 23%
- Population Normal (%) (Fibroblast; [10]): 87%
- Population Pyknosed Nuclei (%) (Fibroblast; [10]): 13%
- Population Tubulin-Different-Phenotype (%) (Fibroblast; [10]): 1%
- Total Cell Count (Fibroblast; [10]): 225
- Population Apoptotic (%) (Fibroblast; [11]): 100%
- Population Fragmented Nuclei (%) (Fibroblast; [11]): 60%
- Population Healthy Nuclei (%) (Fibroblast; [11]): 34%
- Population Hoechst High Intensity Objects (%) (Fibroblast; [11]): 26%
- Population Membrane Permeable-Phenotype (%) (Fibroblast; [11]): 0%
- Population Mitochondria Different-Phenotype (%) (Fibroblast; [11]): 14%
- Population Mitotic Cells (%) (Fibroblast; [11]): 0%
- Population Normal (%) (Fibroblast; [11]): 73%
- Population Pyknosed Nuclei (%) (Fibroblast; [11]): 4%
- Population Tubulin-Different-Phenotype (%) (Fibroblast; [11]): 14%
- Total Cell Count (Fibroblast; [11]): 56
- Population Apoptotic (%) (Fibroblast; [12]): 82%
- Population Fragmented Nuclei (%) (Fibroblast; [12]): 34%
- Population Healthy Nuclei (%) (Fibroblast; [12]): 50%
- Population Hoechst High Intensity Objects (%) (Fibroblast; [12]): 15%
- Population Membrane Permeable-Phenotype (%) (Fibroblast; [12]): 6%
- Population Mitochondria Different-Phenotype (%) (Fibroblast; [12]): 6%
- Population Mitotic Cells (%) (Fibroblast; [12]): 17%
- Population Normal (%) (Fibroblast; [12]): 84%
- Population Pyknosed Nuclei (%) (Fibroblast; [12]): 15%
- Population Tubulin-Different-Phenotype (%) (Fibroblast; [12]): 7%
- Total Cell Count (Fibroblast; [12]): 180
- Population Apoptotic (%) (Fibroblast; [13]): 100%
- Population Fragmented Nuclei (%) (Fibroblast; [13]): 53%
- Population Healthy Nuclei (%) (Fibroblast; [13]): 41%
- Population Hoechst High Intensity Objects (%) (Fibroblast; [13]): 33%
- Population Membrane Permeable-Phenotype (%) (Fibroblast; [13]): 11%
- Population Mitochondria Different-Phenotype (%) (Fibroblast; [13]): 11%
- Population Mitotic Cells (%) (Fibroblast; [13]): 0%
- Population Normal (%) (Fibroblast; [13]): 66%
- Population Pyknosed Nuclei (%) (Fibroblast; [13]): 4%
- Population Tubulin-Different-Phenotype (%) (Fibroblast; [13]): 41%
- Total Cell Count (Fibroblast; [13]): 62

Structure (SMILES): Cc1c(Nc2ccc(S(=O)(=O)N3CCN(C)CC3)cc2F)nc2ccc(Nc3cnn(C4CC4)c3)cn2c1=O
- Growth Rate (U2OS; [1]): 0
- Growth Rate (U2OS; [2]): 0
- Growth Rate (U2OS; 6 h, replicate number 2, timepoint 6 hours): 1
- Growth Rate (U2OS; [3]): 0
- Growth Rate (U2OS; 12 h, replicate number 2, timepoint 12 hours): 1
- Growth Rate (U2OS; [4]): 0
- Growth Rate (U2OS; 18 h, replicate number 2, timepoint 18 hours): 1
- Growth Rate (U2OS; [5]): 0
- Growth Rate (U2OS; 24 h, replicate number 2, timepoint 24 hours): 1
- Growth Rate (HEK-293T; [1]): 1
- Growth Rate (HEK-293T; [2]): 0
- Growth Rate (HEK-293T; [3]): 0
- Growth Rate (HEK-293T; [4]): 0
- Growth Rate (HEK-293T; [5]): 0
- Population Apoptotic (%) (Fibroblast; [6]): 64%
- Population Fragmented Nuclei (%) (Fibroblast; [6]): 30%
- Population Healthy Nuclei (%) (Fibroblast; [6]): 50%
- Population Hoechst High Intensity Objects (%) (Fibroblast; [6]): 12%
- Population Membrane Permeable-Phenotype (%) (Fibroblast; [6]): 31%
- Population Mitochondria Different-Phenotype (%) (Fibroblast; [6]): 6%
- Population Mitotic Cells (%) (Fibroblast; [6]): 35%
- Population Normal (%) (Fibroblast; [6]): 87%
- Population Pyknosed Nuclei (%) (Fibroblast; [6]): 19%
- Population Tubulin-Different-Phenotype (%) (Fibroblast; [6]): 43%
- Total Cell Count (Fibroblast; [6]): 263
- Population Apoptotic (%) (Fibroblast; [7]): 80%
- Population Fragmented Nuclei (%) (Fibroblast; [7]): 62%
- Population Healthy Nuclei (%) (Fibroblast; [7]): 24%
- Population Hoechst High Intensity Objects (%) (Fibroblast; [7]): 40%
- Population Membrane Permeable-Phenotype (%) (Fibroblast; [7]): 55%
- Population Mitochondria Different-Phenotype (%) (Fibroblast; [7]): 11%
- Population Mitotic Cells (%) (Fibroblast; [7]): 20%
- Population Normal (%) (Fibroblast; [7]): 59%
- Population Pyknosed Nuclei (%) (Fibroblast; [7]): 13%
- Population Tubulin-Different-Phenotype (%) (Fibroblast; [7]): 66%
- Total Cell Count (Fibroblast; [7]): 62
- Population Apoptotic (%) (Fibroblast; [8]): 79%
- Population Fragmented Nuclei (%) (Fibroblast; [8]): 27%
- Population Healthy Nuclei (%) (Fibroblast; [8]): 58%
- Population Hoechst High Intensity Objects (%) (Fibroblast; [8]): 12%
- Population Membrane Permeable-Phenotype (%) (Fibroblast; [8]): 7%
- Population Mitochondria Different-Phenotype (%) (Fibroblast; [8]): 1%
- Population Mitotic Cells (%) (Fibroblast; [8]): 20%
- Population Normal (%) (Fibroblast; [8]): 87%
- Population Pyknosed Nuclei (%) (Fibroblast; [8]): 13%
- Population Tubulin-Different-Phenotype (%) (Fibroblast; [8]): 2%
- Total Cell Count (Fibroblast; [8]): 288
- Population Apoptotic (%) (Fibroblast; [9]): 50%
- Population Fragmented Nuclei (%) (Fibroblast; [9]): 55%
- Population Healthy Nuclei (%) (Fibroblast; [9]): 40%
- Population Hoechst High Intensity Objects (%) (Fibroblast; [9]): 27%
- Population Membrane Permeable-Phenotype (%) (Fibroblast; [9]): 9%
- Population Mitochondria Different-Phenotype (%) (Fibroblast; [9]): 0%
- Population Mitotic Cells (%) (Fibroblast; [9]): 50%
- Population Normal (%) (Fibroblast; [9]): 72%
- Population Pyknosed Nuclei (%) (Fibroblast; [9]): 3%
- Population Tubulin-Different-Phenotype (%) (Fibroblast; [9]): 19%
- Total Cell Count (Fibroblast; [9]): 72
- Population Apoptotic (%) (Fibroblast; [10]): 72%
- Population Fragmented Nuclei (%) (Fibroblast; [10]): 30%
- Population Healthy Nuclei (%) (Fibroblast; [10]): 53%
- Population Hoechst High Intensity Objects (%) (Fibroblast; [10]): 12%
- Population Membrane Permeable-Phenotype (%) (Fibroblast; [10]): 14%
- Population Mitochondria Different-Phenotype (%) (Fibroblast; [10]): 1%
- Population Mitotic Cells (%) (Fibroblast; [10]): 27%
- Population Normal (%) (Fibroblast; [10]): 87%
- Population Pyknosed Nuclei (%) (Fibroblast; [10]): 16%
- Population Tubulin-Different-Phenotype (%) (Fibroblast; [10]): 38%
- Total Cell Count (Fibroblast; [10]): 257
- Population Apoptotic (%) (Fibroblast; [11]): 100%
- Population Fragmented Nuclei (%) (Fibroblast; [11]): 57%
- Population Healthy Nuclei (%) (Fibroblast; [11]): 31%
- Population Hoechst High Intensity Objects (%) (Fibroblast; [11]): 30%
- Population Membrane Permeable-Phenotype (%) (Fibroblast; [11]): 40%
- Population Mitochondria Different-Phenotype (%) (Fibroblast; [11]): 0%
- Population Mitotic Cells (%) (Fibroblast; [11]): 0%
- Population Normal (%) (Fibroblast; [11]): 69%
- Population Pyknosed Nuclei (%) (Fibroblast; [11]): 10%
- Population Tubulin-Different-Phenotype (%) (Fibroblast; [11]): 40%
- Total Cell Count (Fibroblast; [11]): 68
- Population Apoptotic (%) (Fibroblast; [12]): 65%
- Population Fragmented Nuclei (%) (Fibroblast; [12]): 22%
- Population Healthy Nuclei (%) (Fibroblast; [12]): 63%
- Population Hoechst High Intensity Objects (%) (Fibroblast; [12]): 13%
- Population Membrane Permeable-Phenotype (%) (Fibroblast; [12]): 7%
- Population Mitochondria Different-Phenotype (%) (Fibroblast; [12]): 1%
- Population Mitotic Cells (%) (Fibroblast; [12]): 34%
- Population Normal (%) (Fibroblast; [12]): 86%
- Population Pyknosed Nuclei (%) (Fibroblast; [12]): 13%
- Population Tubulin-Different-Phenotype (%) (Fibroblast; [12]): 3%
- Total Cell Count (Fibroblast; [12]): 293
- Population Apoptotic (%) (Fibroblast; [13]): 0%
- Population Fragmented Nuclei (%) (Fibroblast; [13]): 57%
- Population Healthy Nuclei (%) (Fibroblast; [13]): 38%
- Population Hoechst High Intensity Objects (%) (Fibroblast; [13]): 21%
- Population Membrane Permeable-Phenotype (%) (Fibroblast; [13]): 9%
- Population Mitochondria Different-Phenotype (%) (Fibroblast; [13]): 4%
- Population Mitotic Cells (%) (Fibroblast; [13]): 100%
- Population Normal (%) (Fibroblast; [13]): 78%
- Population Pyknosed Nuclei (%) (Fibroblast; [13]): 3%
- Population Tubulin-Different-Phenotype (%) (Fibroblast; [13]): 0%
- Total Cell Count (Fibroblast; [13]): 73
